Screening results deposited in PubChem BioAssay by SRMLSC.
Only a selection was taken, and hits are over-represented in it overall.
Fibroblast inh: antiproliferative effect on LL 47 fibroblasts – human, LL 47 cells, CellTiter-Glo luminescence, primary screen. viability, % at 10 µM. LL 47 human lung fibroblast viability, ATP luminescence; hits give low values. 85,000 compounds, 1.1% hits;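 active = viability at or below 50% in the single dose screen; inactive = viability above 50%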;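 also: compound exposure lasted 72 h before the ATP readout; 100% = median luminescence of untreated cell-only wells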
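test system = LL 47 human lung fibroblasts | amount = 1,150 fibroblasts seeded per well | medium = 15% FBS in IMEM | times = overnight cell rest, 72 h compound treatment at 37 °C | measured by = CellTiter-Glo luminescence measuring cellular ATP | read-out = viability percentage against median untreated-cell control | benchmarks = cell-only wells, no compound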
HCT116 PTEN-null: growth suppression of PTEN-null HCT116, primary screen, cell-based, CellTiter-Glo; viability, % at 10 µM; AID 827, 2007; HCT116 PTEN-null viability, 60 h; hits give low values; 140,000 compounds, 1.2% hits;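 active = viability at or below a set limit, 4 SD under the median of all tested compounds, cut at about 3.7% in these data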;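 also: PTEN knockout HCT116 line with beta catenin targeted HCT116 as companion control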
HUVEC prolif 384: inhibitors of HUVEC proliferation, primary screen, cell-based, 384-well | CellTiter-Glo luminescence, 72 h; hits give low values | viability, % at 10 µM (by protocol) | 86,000 compounds, 1.1% hits | AID 648, 2007;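 active = viability at or below 30%; inactive = viability above 30%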;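 also: 100% = median luminescence of DMSO-only cell control wells on each plate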
bCat KO growth: primary screen for growth suppressors in beta-catenin knockout HCT116 cells (colon tumor, human); 140,000 compounds, 1.5% hits; AID 818, 2007; viability, % at 10 µM; HCT116 beta-catenin knockout viability, CellTiter-Glo, 60 h; hits give low values;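 active = viability at or under a set limit, the compound median less 4 SD, cut at about 6% in these data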;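 also: 0% = Hyamine 1622 control at 20 µM and 100% = untreated cell control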
H69AR growth 86K: proliferation blockers of H69AR lung cancer cells, primary screen, cell-based, human, 86K library. H69AR lung tumor viability, ATP luminescence, 72 h; hits give low values. viability, % at 10 µM. 85,000 compounds, 6% hits. AID 598, 2007;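 active = viability at or below 40%; inactive = viability above 40%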;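 also: multidrug resistant small cell line overexpressing MRP-1 efflux transporter; 100% = mean luminescence of untreated control wells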
* hit, by the source's call; . = no result given.

SMILES	Fibroblast inh	HCT116 PTEN-null	HUVEC prolif 384	bCat KO growth	H69AR growth 86K
O=C(/C=C/c1ccc(N2CCCCC2)c([N+](=O)[O-])c1)c1ccc(S(=O)(=O)N2CCCC2)cc1	.	0.7*	.	0.9*	.
COc1ccc(C(=O)N2CCCC(c3nc(-c4cc(OC)c(OC)c(OC)c4)no3)C2)cc1 (configuration not stated)	93.1	92.2	78.8	90.0	34.9*
CC(C)(C)c1ccc(/C=C/C(=O)c2ccc(NC3=NCCCS3)cc2)cc1	.	0.9*	.	1.1*	.
O=C(c1nn(Cc2ccccc2)c(=O)c2ccccc12)N1CCN(C/C=C/c2ccccc2)CC1	89.8	51.4	66.2	64.5	31.2*
Cc1ccc(/C(C#N)=C\c2ccc(N3CCOCC3)o2)cc1	.	69.0	.	53.5	.
COc1ccc(Cn2c(SCc3cc(C)ccc3C)nc3cc(OC)c(OC)cc3c2=N)cc1	.	1.4*	.	1.9*	.
C/C(=N\Nc1nc(C)cc(=O)[nH]1)C1CC1	.	100.1	.	95.4	.
O=C1CCn2nc(-c3ccc(Cl)cc3)cc2N1	104.3	83.7	17.1*	84.7	95.3
N/C(=N\OC(=O)c1ccc2ccccc2c1)c1cccc([N+](=O)[O-])c1	.	4.8	.	6.2	.
COCCNC(=O)c1cc2c(-c3ccc(Cl)cc3)nn(C)c2s1	73.5	61.9	68.0	61.1	67.4
COC(=O)c1ccc(C(=O)OC)c(NC(=O)CN2CCN(c3ccccc3)CC2)c1	55.5	86.0	58.7	85.5	15.7*
CCNC(=S)N/N=C/c1ccc(OCc2ccc(C(=O)OC)cc2)cc1	.	102.3	.	101.1	.
COc1ccccc1C(=O)N1CCCC(c2nc(-c3cc(OC)c(OC)c(OC)c3)no2)C1 (configuration not stated)	96.4	90.8	90.8	93.5	60.8
CCOc1cc(CNCCCN2CCOCC2)cc(Br)c1OCC(=O)Nc1cccc(C(F)(F)F)c1	.	1.5*	.	1.9*	.
CCOC(=O)N1CCN(S(=O)(=O)c2ccc(C(=O)NNc3nc4ccc(Cl)cc4s3)cc2)CC1	.	3.6*	.	4.4*	.
COC(=O)c1ccc(C(=O)OC)c(NS(C)(=O)=O)c1	97.1	92.0	99.9	100.2	1.4*
COC(=O)c1c(NC(=O)CN2CCC3(O)CCCCC3C2c2ccc(OC)cc2OC)sc(C)c1C (configuration not stated)	.	54.9	.	57.5	.
COc1cccc(NC(=O)CCC(=O)Nc2cccc(OC)c2)c1	.	90.1	.	94.0	.
CCOc1ccccc1-c1nc(-c2cc3ccc(C)cc3[nH]c2=O)no1	100.1	75.5	89.4	86.7	39.8*
CC(=O)C1(C)OC(N)=C(C#N)C(c2ccccc2)C1(C#N)C#N (configuration not stated)	93.7	100.6	98.1	89.4	37.6*
CC(=O)N(Cc1ccc(F)cc1)C1=C(NCc2ccccc2)C(=O)c2ccccc2C1=O	2.6*	1.2*	3.4*	1.4*	3.5*
CCN1CCCC1CNC(=O)c1cc2c(-c3cccc(OC)c3)nn(C)c2s1 (configuration not stated)	70.2	4.1	47.4	2.6*	59.6
Cc1cc(N2C3CCC2CC(O)(c2ccc(F)cc2)C3)nc(-c2ccccc2)n1 (configuration not stated)	56.0	60.2	59.9	58.2	26.1*
Cc1cc(C(F)F)n2nc(C(=O)Nc3cccnc3Cl)nc2n1	97.7	89.6	100.3	75.5	92.8
Cc1cc(-n2[nH]c(C)c(C)c2=O)nc(-c2ccccc2O)n1	66.3	13.1	76.3	17.6	16.0*
SMILES	Fibroblast inh	HCT116 PTEN-null	HUVEC prolif 384	bCat KO growth	H69AR growth 86K
CCOc1ccccc1C1CC(=O)NC2=C1C(=O)CCC2 (configuration not stated)	81.3	28.5	64.5	28.8	23.4*
N=c1c(S(=O)(=O)c2ccccc2)cc2c(=O)n3ccccc3nc2n1CCN1CCOCC1	103.0	.	91.0	.	73.1
O=C(c1ccc(COc2c(F)c(F)cc(F)c2F)o1)N1CCN(c2ccc(Cl)cc2)CC1	90.2	21.6	95.1	48.3	48.4
Cc1cccc(NC(=O)c2cccnc2)c1	85.5	91.4	98.8	91.6	100.2
COc1ccc2c(Cl)c(C(=O)N/N=C/c3ccc4c(c3)OCO4)sc2c1	.	10.8	.	56.0	.
CCCCc1c(C)c(C#N)c2nc3ccccc3n2c1Cl	.	1.1*	.	1.3*	.
Cc1ccc(C(C[N+](=O)[O-])n2nc(C)cc2C)cc1 (configuration not stated)	.	1.9*	.	3.9*	.
COc1cccc(/C=N/NC(=O)c2nc(-c3ccccc3)cc(-c3ccccc3)n2)c1O	.	8.1	.	7.3	.
O=C(c1coc2ccccc2c1=O)N1CCN(c2cccc(C(F)(F)F)c2)CC1	103.4	95.2	83.6	95.5	96.5
Cc1c(C(=O)Nc2ccc3c(c2)OCO3)sc2ncn(CC(=O)N3CC(C)CC(C)C3)c(=O)c12 (configuration not stated)	101.8	88.7	91.0	100.5	91.0
Cc1cc(=O)[nH]c(N=N/C(=N/Nc2ccc(O)cc2)c2ccccc2)n1	50.7	60.0	36.2	39.9	31.7*
COc1ccccc1N(CC(O)CN1C(=O)NC(C)(C)C1=O)S(=O)(=O)c1ccc(C)cc1 (configuration not stated)	101.4	94.8	109.7	96.2	87.4
Cc1ccc(NC(=O)CN2CCCN(S(=O)(=O)c3ccc(Br)s3)CC2)cc1	100.0	80.4	100.0	72.0	31.4*
CC(C)=CCC/C(C)=C/CC(C)(C)CNCCN1CCNCC1	1.7*	1.2*	1.5*	1.1*	0.6*
Cc1cc(Cl)ccc1OCCCC(=O)NO	81.5	77.0	92.1	67.2	3.1*
CC(O)CN1C(=O)C(CC(=O)Nc2ccc(Cl)cc2)SC1=Nc1ccccc1 (configuration not stated)	92.3	67.9	66.4	75.7	39.2*
O=C(/C=C/c1ccccc1Cl)c1cccnc1	76.2	93.3	21.0*	96.4	1.2*
CC1=NNC(=O)/C1=C\c1cn(-c2ccccc2)nc1-c1cccs1	.	1.5*	.	1.6*	.
CC1CC(C)CN(C(=O)C(NS(=O)(=O)c2ccc(Br)s2)c2ccccc2)C1 (configuration not stated)	.	64.4	.	70.0	.
Cc1ccc(/C(N)=N/OC(=O)c2ccco2)cc1	98.5	93.5	83.5	96.0	75.6
COc1ccc(S(=O)(=O)Cc2ccc(C(=O)N3CCN(c4cccc(C)c4C)CC3)o2)cc1	71.1	14.1	53.5	12.1	22.7*
O=C(CC(SCCO)c1ccc2c(c1)OCO2)c1cccs1 (configuration not stated)	.	10.2	94.8	7.2	4.3*
